# Screening data as filed in PubChem BioAssay.
# The list is not random: actives were taken first. Their share in the collection is about 7.2%.
# PostGolgi yeast = phenotypic screen on post-Golgi transport, primary screen; post-Golgi transport phenotypic cell assay; inhibition, % at 10 µM; 98,000 tested, 0.9% active; AID 739, 2007;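 note: yeast cells grown in 1536-well plates; yeast grown about 18 h at 30C before absorbance read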
# PLAP activator = PLAP enzyme activators, biochemical, luminescence, HTS; purified PLAP enzyme, luminescent substrate read-out; active compounds read high; activation fold at 20 µM; 96,000 tested, 1.2% active; in the data active = activation fold above about 2
# Target sequence (P05187 whole entry, looked up): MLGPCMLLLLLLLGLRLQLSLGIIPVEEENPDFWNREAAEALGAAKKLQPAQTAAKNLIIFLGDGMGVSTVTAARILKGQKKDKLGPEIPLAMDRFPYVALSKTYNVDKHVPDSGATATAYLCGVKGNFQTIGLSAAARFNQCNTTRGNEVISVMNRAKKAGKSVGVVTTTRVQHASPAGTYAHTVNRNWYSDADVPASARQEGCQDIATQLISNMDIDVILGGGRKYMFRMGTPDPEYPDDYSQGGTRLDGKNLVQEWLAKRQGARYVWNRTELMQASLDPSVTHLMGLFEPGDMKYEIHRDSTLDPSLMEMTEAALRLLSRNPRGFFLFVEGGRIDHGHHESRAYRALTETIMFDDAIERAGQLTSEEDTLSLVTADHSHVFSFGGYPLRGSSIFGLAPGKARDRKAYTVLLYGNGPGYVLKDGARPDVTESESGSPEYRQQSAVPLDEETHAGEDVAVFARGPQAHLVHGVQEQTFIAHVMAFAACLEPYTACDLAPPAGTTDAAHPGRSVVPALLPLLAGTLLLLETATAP
# E coli WT exp = growth inhibitors of wild-type E. coli, primary screen, strain BW25113, expanded library, OD600 | OD600 absorbance | growth inhibition, % at 100 µM | 98,000 tested, 0.15% active;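 active = growth inhibition above about 50% at one test dose, limit read from the data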;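 note: growth measured after 20 h incubation at 37 °C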
# tolC growth inh = growth inhibitors of E. coli tolC mutant, primary screen, strain BW25113 ΔtolC::kan, 384-well | OD615 | growth inhibition, % at 10 µM (by protocol) | 65,000 tested, 2.2% active | AID 573, 2007;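 active = growth inhibition at or above a cutoff equal to the mean over every tested compound plus 3 SD, cut at about 60% in these data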;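 note: growth measured after 20 h incubation at 37 °C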
#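 System: E. coli ΔtolC::kan strain BW25113; Buffer or medium: LB broth supplemented with 50 µg/mL kanamycin; Compound: 10 µM final, single dose; Incubation: bacterial growth with compound for 20 h at 37 °C; Signal: A615 absorbance measurement; Evaluation: growth inhibition in percent.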
# PostGolgi ctrl = growth inhibition of yeast control strain, primary screen, counter-screen for post-Golgi transport modulator project; efflux-deficient yeast background strain, growth absorbance A615, 16 h; inhibition, % at 10 µM; 98,000 tested, 5% active
# Starred values were filed as active, the others as inactive; . = not tested or not shown. Cut-off read from the data, not from the text of the source, unless noted: active = inhibition above about 30%; inactive = the rest.
SMILES,PostGolgi yeast,PLAP activator,E coli WT exp,tolC growth inh,PostGolgi ctrl
Fc1ccc(CNc2nc(-c3ccco3)cc(C(F)(F)F)n2)cc1,10.0,1,14.0,61.9*,7.4
N#Cc1ccc(-c2ccc(OCC(O)Cn3nnc4ccccc43)cc2)cc1 (stereo not drawn),-1.5,.,-7.0,5.7,34.7*
CCS(=O)(=O)N1CCN(C(=O)c2cc(OC)cc(OC)c2)CC1,2.0,0.9,-4.0,8.1,31.3*
CCOC(=O)c1ccc(NC2c3ccccc3C(=O)N2c2ccccn2)cc1 (stereo not drawn),0.9,0.9,-11.0,.,3.0
CCOC(=O)c1nn(-c2ccc(C)cc2)cc1C(=O)c1ccccc1,-1.1,1.6,-13.0,.,7.1
CSC(=NC#N)N1CCN(c2ccccc2)CC1,0.8,1,-3.0,.,1.8
CCNc1nc(N)nc(Oc2ccc(OCCOc3ccc(Cl)cc3Cl)nn2)n1,1.3,1.1,5.0,8.8,7.4
CC(=O)N1N=C(c2ccc(C)cc2)OC1c1ccc(C(C)C)cc1 (stereo not drawn),-9.3,1.1,-11.0,.,15.3
CNC(=O)C1CC(=O)N(CCCc2ccccc2)C(=Nc2ccccc2)S1 (stereo not drawn),-1.6,1.5,-4.0,.,14.0
CN(C(=O)c1cnccn1)c1nnc(-c2cccnc2)s1,.,.,.,-19.4,.
OC(CN1c2ccccc2Sc2ccccc21)Cn1nnc2ccccc21 (stereo not drawn),9.8,1.4,-9.0,39.4,47.0*
CCOC(=O)C(C)S(=O)(=O)c1ccc(C(F)(F)F)cn1 (stereo not drawn),-21.8,1,-3.0,.,-4.0
COc1ccc(C2C=C(c3ccc(C)cc3)Nc3ncnn32)cc1 (stereo not drawn),0.6,1.3,0.0,6.0,6.9
CC1CCCC(C)N1C(=O)CSc1nnc(C2CCCCC2)o1 (stereo not drawn),-3.4,1.8,-4.0,2.8,-3.7
CCCOc1ccc(C(=O)CCC(=O)OCC(=O)Nc2cc(C)on2)cc1,22.2,0.9,0.0,.,-5.1
CCc1nc(SCc2nc3ccccc3[nH]2)c2oc3ccccc3c2n1,0.6,1.8,-1.0,.,69.0*
CC(=O)Nc1sc(C)c(C)c1C(=O)OC1CCOC1=O (stereo not drawn),-8.4,1.2,4.0,-14.9,6.8
CN=c1scc(C)n1/N=C/c1ccc(O)c(O)c1O,-4.7,1.7,19.0,.,5.8
COc1ccccc1N(CC(=O)N/N=C/c1ccc(OCC(=O)NCc2ccco2)cc1)S(=O)(=O)c1ccc(C)cc1,-6.4,2*,-12.0,.,-6.7
Cn1c(=O)c2c(nc(NCc3ccccc3)n2Cc2ccc(F)cc2)n(C)c1=O,-2.5,.,4.0,8.1,39.0*
CCOC(=O)N1CCN(S(=O)(=O)c2ccc(C)c(C)c2C)CC1,-0.8,1.2,7.0,15.0,12.7
CCOC(=O)c1cnc(Nc2nc3ccccc3o2)nc1CN1CCN(C)CC1,15.9,2*,8.0,.,16.2
CCC(NC(=O)NCc1cccnc1)(C(F)(F)F)C(F)(F)F,-1.3,1,-6.0,-7.1,3.2
CC(=O)NCCC(=O)Nc1ccc(F)cc1C,-2.1,1,-2.0,.,31.4*
O=C(NCCCNC(=O)c1ccccn1)c1ccccn1,-11.0,1,0.0,1.9,34.6*
SMILES,PostGolgi yeast,PLAP activator,E coli WT exp,tolC growth inh,PostGolgi ctrl
Cc1ccc(C2Oc3ccccc3C3=C2C(c2cccs2)n2ncnc2N3)cc1 (stereo not drawn),18.4,1,-7.0,.,39.4*
CCN1C(=O)c2cccc3c(NC(=O)c4ccc(OC)c(OC)c4)ccc1c23,-4.4,1.4,-16.0,.,11.3
CCn1nc(C)c(/C=N/NC(=O)c2ccc3c(c2)c(C)c(C)n3Cc2ccccc2)c1C,4.0,12.7,-7.0,.,10.2
Nc1c(S(=O)(=O)c2ccccc2)c2nc3ccccc3nc2n1Cc1ccco1,-21.9,0.9,-9.0,28.5,30.1*
C=CCn1c(SCc2nc(N)nc(N(C)C)n2)nnc1-c1cccnc1,-2.6,1.2,-7.0,-17.2,33.1*
CCOC(=O)CCCCC(=O)c1[nH]c(=O)[nH]c1CSc1nc(C)cc(=O)[nH]1,-4.3,2.2*,-4.0,-15.2,20.7
COc1ccc2ccccc2c1C(O)c1nccn1C (stereo not drawn),1.7,2*,6.0,-2.2,3.9
CC1CCCN(S(=O)(=O)c2ccc(NC(=O)Cn3nnc(-c4ccccc4F)n3)cc2)C1 (stereo not drawn),1.4,0.8,-11.0,64.3*,4.4
Cc1cc(N2CCC(C)CC2)nc(-n2nc(C)cc2C)n1,-0.5,1.3,19.0,100.0*,10.0
Cc1ccc(NC(=O)NCCCc2ccccc2)cc1,-2.9,1,-1.0,.,9.1
Cc1sc(NC(=O)c2ccco2)c(C(c2cccnc2)N2CCC(C)CC2)c1C (stereo not drawn),86.3*,1.7,-1.0,.,41.0*
Cc1cc(O)c(-c2n[nH]c3c2C(c2cccc(O)c2)N(Cc2cccnc2)C3=O)cc1Cl (stereo not drawn),-3.8,1.2,-2.0,3.8,-6.8
Cn1c(N2CCOCC2)c(/C=N/OC(=O)c2ccc(F)cc2)c2ccccc21,42.2*,1,16.0,.,33.5*
O=C1C2CC=CCC2C(=O)N1c1ncn[nH]1 (stereo not drawn),-2.9,2.6*,-1.0,.,5.6
[O-][n+]1onc2c1CCc1nnc(-c3ccccc3)cc1-2,3.2,1.1,5.0,-6.6,32.4*
Cc1ccc2nc(Nc3nc(CSc4nnnn4-c4ccccc4)cc(=O)[nH]3)nc(C)c2c1,12.5,2.8*,-3.0,.,23.3
Fc1ccc(COc2ccc(Br)cc2CNCc2ccncc2)cc1,103.2*,1.3,27.0,.,93.8*
CCOC(=O)c1ccccc1NC1c2ccccc2C(=O)N1c1ccc(C)cn1 (stereo not drawn),-5.5,1.3,-4.0,28.9,47.7*
N#Cc1c2n(c3c(=O)n(Cc4ccc(Cl)cc4)cnc13)CCCCC2,-10.8,1.5,-14.0,25.4,57.9*
O=C(CN1CCN(c2nc(-c3ccc(F)cc3)cs2)CC1)NCc1ccc2c(c1)OCO2,4.4,1.4,-4.0,80.3*,21.1
COc1ccc(/C=N/NC(=O)c2cccc([N+](=O)[O-])c2)cc1OC(=O)c1ccccc1,-13.0,1.8,-18.0,.,32.5*
CCOC(=O)C1=C(C)NC(=O)NC1c1c(OCC(=O)N2CCCCC2)ccc2ccccc12 (stereo not drawn),14.0,1.5,3.0,2.1,-10.7
CC(=O)NCCC(=O)NCc1ccc(F)cc1,-4.3,1.1,4.0,.,8.8
O=C(c1ccc(COc2ccccc2Cl)o1)N1CCN(c2ccccc2)CC1,-12.2,1.7,-26.0,83.7*,46.2*
COC(=O)c1ccc(Cl)c(NC(=O)CSc2ncn[nH]2)c1,-2.6,1.8,-8.0,8.1,30.7*
O=C(Nc1ccc(Cl)c(C(F)(F)F)c1)C1CCCN(S(=O)(=O)c2cnc[nH]2)C1 (stereo not drawn),4.9,1.4,16.0,14.1,3.1
O=C(Nc1ccc(Cl)c(Cl)c1)N(CCCN1CCOCC1)Cc1cccs1,14.7,1.5,5.0,.,30.6*
COc1ccc(-c2nnc(Nc3nc4c(OC)cccc4s3)o2)cc1,4.7,2.3*,-11.0,4.1,-4.5
Cc1ccc(-n2nnnc2SCC(=O)NNC(=O)c2ccco2)cc1C,-1.5,2.3*,5.0,.,2.9
Cc1cccc(Oc2ncc(-c3ccc(Cl)cc3)cn2)c1,-12.8,1.3,-8.0,.,10.2
